For series [1], the system named is Rattus norvegicus. The experiment in a line: Antiinflammatory activity in chronic phase of po dosed Lewis rat arthritis model assessed as inhibition of SCW-induced ankle swelling administered as bid for 14 days. The series is classed as functional, organism-based. A digest of the protocol: (§1)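 Female Lewis rats (80–100 g) received streptococcal cell wall material ip on day 0. On day 5, rats with a distinct acute-phase joint swelling response were randomized (n = 7/group). Vehicle, 10 or 40 mg/kg was given orally bid from day 10 (start of chronic phase) for 14 days. Ankle and paw swelling were followed.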

Series [2] relates to Mus musculus. The experiment in a line: Inhibition of CSF-1-induced c-fos gene expression in mouse spleen at 40 mg/kg, po after 6 hrs. In kind it is functional. In a few lines:
(§2)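 In the mouse pharmacodynamic model, compound was given orally. Spleen c-fos mRNA induced by an iv injection of CSF-1 was measured 6 or 8 h after dosing.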

The subject of series [3] is Rattus norvegicus. Description: Antiinflammatory activity in chronic phase of Lewis rat arthritis model assessed as inhibition of SCW-induced ankle swelling at 10 to 40 mg/kg, po bid administered for 14 days. In kind it is functional, organism-based. A digest of the protocol:
as §1

Series [4] is described as follows: Metabolic stability in rat liver microsomes assessed as compound remaining after 10 mins. The following applies: read-out: Stability. In kind it is ADME. In a few lines:
(§3)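 Compound was incubated with human, mouse or rat liver microsomal preparations. Stability is the percent of compound remaining after 10 min.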
In general terms: Liver microsomes are vesicles of endoplasmic reticulum, rich in cytochrome P450 enzymes.

The target of series [5] is Mast/stem cell growth factor receptor Kit (Homo sapiens, UniProt P10721). The experiment in a line: Inhibition of KIT (unknown origin).
A short description of series [6]: (§4) Metabolic stability in human liver microsomes assessed as compound remaining after 10 mins. The following applies: liver microsomes, read-out: Stability. The series is classed as ADME. In a few lines: as §3
The subject of series [7] is Mus musculus. Description: Inhibition of CSF-1-induced c-fos gene expression in mouse spleen at 20 mg/kg, po after 6 hrs. In kind it is functional. In a few lines: as §2
A short description of series [8]: Tmax in Sprague-Dawley rat at 5 mg/kg, po. The series is classed as ADME, organism-based. More on the design: dose 5 mg/kg, route oral. The following applies: in vivo.
The nature of series [9]: Terminal half life in Sprague-Dawley rat at 5 mg/kg, po. In kind it is ADME, organism-based. More on the design: dose 5 mg/kg, route oral. The following applies: in vivo, read-out: beta t1/2 (converted).
Series [10] is described as follows: Oral bioavailability in Sprague-Dawley rat at 5 mg/kg. In kind it is ADME, organism-based. The following applies: in vivo.
Series [11] can be described thus: Cmax in Sprague-Dawley rat at 5 mg/kg, po. In kind it is ADME, organism-based. More on the design: dose 5 mg/kg, route oral. The following applies: in vivo.
Series [12] is described as follows: Volume of distribution in Sprague-Dawley rat at 1 mg/kg, iv. In kind it is ADME, organism-based. More on the design: dose 1 mg/kg, route intravenous. The following applies: in vivo.
Series [13] can be described thus: AUC in Sprague-Dawley rat at 5 mg/kg, po. In kind it is ADME, organism-based. More on the design: dose 5 mg/kg, route oral. The following applies: plasma.
The nature of series [14]: Systemic clearance in Sprague-Dawley rat at 1 mg/kg, iv. The series is classed as ADME, organism-based. More on the design: dose 1 mg/kg, route intravenous. The following applies: in vivo.
Series [15] concerns Rattus norvegicus. The experiment in a line: Toxicity in Sprague-Dawley rat at 40 mg/kg, po bid after 4.5 days. The series is classed as organism-based. More on the design: dose 40 mg/kg, route oral. The following applies: in vivo, 108 h. In a few lines:
(§5)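 Female Sprague–Dawley rats (150–200 g) were dosed orally bid for 4 days with vehicle (n = 4) or 10–40 mg/kg (n = 3), as a solution at 6 ml/kg in 20% HPβCD. A final dose was given on day 5 and rats were sacrificed 2 h later. Plasma drug level, body weight versus vehicle controls and blood reticulocytes were assessed.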

A short description of series [16]: Plasma concentration in Sprague-Dawley rat at 40 mg/kg, po bid administered for 5 days measured 2 hrs post last dose. In kind it is ADME, organism-based. More on the design: dose 40 mg/kg, route oral. A digest of the protocol: as §5
Series [17] relates to Rattus norvegicus. The experiment in a line: Toxicity in Sprague-Dawley rat assessed as body weight loss at 40 mg/kg, po bid after 4.5 days relative to vehicle-treated control. The series is classed as organism-based. More on the design: dose 40 mg/kg, route oral. The following applies: in vivo, 108 h. In a few lines: as §5
Series [18] in a line: Metabolic stability in mouse liver microsomes assessed as compound remaining after 10 mins. The series is classed as ADME, Microsome. The following applies: liver microsomes, read-out: Stability. A digest of the protocol: as §3
Series [19] relates to Rattus norvegicus. Description: Toxicity in Sprague-Dawley rat assessed as blood reticulocyte level at 40 mg/kg, po bid after 4.5 days. In kind it is organism-based. More on the design: dose 40 mg/kg, route oral. The following applies: in vivo, 108 h. In a few lines:
as §5

Series [20] can be described thus: Plasma concentration in Sprague-Dawley rat at 10 mg/kg, po bid administered for 5 days measured 2 hrs post last dose. The series is classed as ADME, organism-based. More on the design: dose 10 mg/kg, route oral. In a few lines:
as §5

A further series concerns Liver microsome. Described as §4. The following applies: microsomes, 10 min. In kind it is ADME. A digest of the protocol:
as §3

pIC50: −log10 of the molar value. Active and inactive are the calls of the source. No cut-off for these calls is given here.

Here are results for five molecules from ChEMBL document CHEMBL3085648, “Enhancement of kinase selectivity in a potent class of arylamide FMS inhibitors” (Bioorg Med Chem Lett, 2013).

Mast/stem cell growth factor receptor Kit, sequence (P10721 whole entry): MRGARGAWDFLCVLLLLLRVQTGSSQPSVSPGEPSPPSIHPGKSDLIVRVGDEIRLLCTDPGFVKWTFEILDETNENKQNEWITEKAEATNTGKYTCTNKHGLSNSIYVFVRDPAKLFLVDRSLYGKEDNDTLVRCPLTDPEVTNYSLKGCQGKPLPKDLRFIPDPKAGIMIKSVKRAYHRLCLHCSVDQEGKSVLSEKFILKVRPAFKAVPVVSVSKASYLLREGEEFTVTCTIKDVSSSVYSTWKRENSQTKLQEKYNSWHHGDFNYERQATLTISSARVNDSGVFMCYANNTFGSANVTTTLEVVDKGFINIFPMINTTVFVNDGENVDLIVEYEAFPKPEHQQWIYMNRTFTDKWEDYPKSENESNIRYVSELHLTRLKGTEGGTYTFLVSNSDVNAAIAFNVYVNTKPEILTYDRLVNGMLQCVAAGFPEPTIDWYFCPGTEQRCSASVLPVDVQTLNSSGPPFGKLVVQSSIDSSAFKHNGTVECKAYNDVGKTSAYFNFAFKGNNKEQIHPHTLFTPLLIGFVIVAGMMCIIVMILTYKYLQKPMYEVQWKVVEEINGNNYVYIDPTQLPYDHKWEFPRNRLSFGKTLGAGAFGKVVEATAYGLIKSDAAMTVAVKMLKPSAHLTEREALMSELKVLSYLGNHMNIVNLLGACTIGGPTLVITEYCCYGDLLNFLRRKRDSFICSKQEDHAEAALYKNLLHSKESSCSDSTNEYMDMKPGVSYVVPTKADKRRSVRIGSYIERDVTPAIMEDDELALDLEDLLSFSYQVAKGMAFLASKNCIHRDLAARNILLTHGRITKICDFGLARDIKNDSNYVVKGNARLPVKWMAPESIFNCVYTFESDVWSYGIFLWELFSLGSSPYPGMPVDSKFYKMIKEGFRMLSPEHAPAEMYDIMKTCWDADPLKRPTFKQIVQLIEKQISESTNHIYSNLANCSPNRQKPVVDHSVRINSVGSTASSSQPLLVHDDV

Consider `CC1(C)CC=C(c2cc(C(C)(C)N3CCN(CCO)CC3)ccc2NC(=O)c2ncc(C#N)[nH]2)CC1`, for which the Activity result with Rattus norvegicus [1] is “Dose-dependent effect”. Testing at 40 mg/kg with Mus musculus [2] gave an inhibition in vivo of 78%. Also, in the series with Rattus norvegicus [3], the result was Active.
On to `COCCNCC(C)(C)c1ccc(NC(=O)c2nc(C#N)c[nH]2)c(C2=CCC(C)(C)CC2)c1`, for which the remaining at 10 min in [4] is 39%; in series [6] it was 35%. Besides, the pIC50 (in general, the negative decadic logarithm of the IC50, by convention in mol/L) in series [5] was 6.96. Also, the inhibition in vivo (commonly the drop in the measured response relative to a control, in per cent) at 20 mg/kg with Mus musculus [7] was 0%.
`CC1(C)CC=C(c2cc(C(C)(C)N3CCN(CCO)CC3)ccc2NC(=O)c2nc(C#N)c[nH]2)CC1.Cl`: in series [8], the Tmax (usually the time at which the peak concentration occurs) turned out to be 2.8 h. In addition, in series [9], the half-life is 6.5 h. Besides, in series [10], the bioavailability (usually the share of a dose that reaches the circulation, judged against a reference dose that is usually intravenous) stood at 31%. Also, in [11], the Cmax – broadly, the highest concentration seen after dosing – worked out at 210 nM. Moreover, the Vd (in general, a proportionality between amount in the body and measured concentration, not a real space) in series [12] was found to be 7.6 L/kg. In addition, the AUC (commonly concentration integrated over time) in series [13] came to 690 ng·h/mL. The clearance – broadly, the volume of plasma or blood freed of the substance per unit of time – in [14] was determined as 34 mL/min/kg.
`CC1(C)CC=C(c2cc(C(C)(C)N3CCN(CCO)CC3)ccc2NC(=O)c2nc(C#N)c[nH]2)CC1`: the Activity result in the series on Rattus norvegicus [15], in the series with Rattus norvegicus [17] and in the series on Rattus norvegicus [19] was “Non-toxic” each time. The concentration at 2 h in [16] came to 5160 nM; in series [20] it was 680 nM. Besides, the results for the remaining at 10 min in series [4], in series [6] and in series [18] were 63%, 110% and 98%, respectively.
For `CC(=O)N1CCN(C(C)(C)c2ccc(NC(=O)c3nc(C#N)c[nH]3)c(C3=CCC(C)(C)CC3)c2)CC1`, the pIC50 in series [5] was 7.40. For the same molecule, the Stability result in the series with Liver microsome was “ND(Insoluble)”.
